The source made the active and inactive calls.
Assays:
Format in all cases: functional
Enterococcus faecalis [1] = assay: Antibacterial activity against Enterococcus faecalis ATCC 49533 measured after overnight incubation by broth double-dilution method
Summary of the method: (§1)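 MIC by broth double-dilution in Mueller-Hinton medium. Re-testing at the time-kill inoculum used 1×10^6 CFU/mL.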

[2] = system: Staphylococcus epidermidis; assay: Antibacterial activity against Staphylococcus epidermidis ATCC 12228 measured after overnight incubation by broth double-dilution method; summary of the method: as §1
Pseudomonas aeruginosa = assay: Antibacterial activity against Pseudomonas aeruginosa ATCC 27853 measured after overnight incubation by broth double-dilution method; summary of the method: as §1
Staphylococcus aureus [3] = assay: Antibacterial activity against methicillin-resistant Staphylococcus aureus G14 measured after overnight incubation by broth double-dilution method
Summary of the method: (§2)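 MIC by broth double-dilution in liquid Mueller-Hinton medium. Values are reported in µg/mL.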

Enterococcus = assay: Antibacterial activity against Vancomycin-resistant Enterococcus measured after overnight incubation by broth double-dilution method; summary of the method: as §2
Staphylococcus aureus [4] = assay: Antibacterial activity against methicillin-resistant Staphylococcus aureus G12 measured after overnight incubation by broth double-dilution method; summary of the method: as §2
Staphylococcus aureus [5] = assay: Antibacterial activity against methicillin-resistant Staphylococcus aureus C14 measured after overnight incubation by broth double-dilution method; summary of the method: as §2
Staphylococcus aureus [6] = assay: Antibacterial activity against methicillin-resistant Staphylococcus aureus 1 measured after overnight incubation by broth double-dilution method; summary of the method: as §2
Escherichia coli = assay: Antibacterial activity against Escherichia coli MC1061 measured after overnight incubation by broth double-dilution method; summary of the method: as §2
Staphylococcus aureus [7] = assay: Antibacterial activity against methicillin-resistant Staphylococcus aureus USA100 measured after overnight incubation by broth double-dilution method; summary of the method: as §2
Staphylococcus aureus [8] = assay: Bacteriostatic activity against methicillin-resistant Staphylococcus aureus S22 at 0.5 times MIC measured up to 3 to 6 hrs by time kill analysis
Staphylococcus aureus [9] = assay: Antibacterial activity against methicillin-resistant Staphylococcus aureus C19 measured after overnight incubation by broth double-dilution method; summary of the method: as §2
Enterococcus faecium = assay: Antibacterial activity against Enterococcus faecium BM4105-RF measured after overnight incubation by broth double-dilution method; summary of the method: as §2
Salmonella enterica = assay: Antibacterial activity against Salmonella enterica ATCC 14028 measured after overnight incubation by broth double-dilution method; summary of the method: as §1
Acinetobacter baumannii = assay: Antibacterial activity against Acinetobacter baumannii ATCC 19606 measured after overnight incubation by broth double-dilution method; summary of the method: as §1
Staphylococcus aureus [10] = assay: Antibacterial activity against methicillin-resistant Staphylococcus aureus S17 measured after overnight incubation by broth double-dilution method; summary of the method: as §2
Staphylococcus aureus [11] = assay: Antibacterial activity against methicillin-resistant Staphylococcus aureus C1 measured after overnight incubation by broth double-dilution method; summary of the method: as §2
Staphylococcus aureus [12] = assay: Antibacterial activity against methicillin-resistant Staphylococcus aureus BRS3 measured after overnight incubation by broth double-dilution method; summary of the method: as §2
Staphylococcus aureus [13] = assay: Antibacterial activity against methicillin-sensitive Staphylococcus aureus ATCC 25923 measured after overnight incubation by broth double-dilution method; summary of the method: as §2
Staphylococcus aureus [14] = assay: Antibacterial activity against methicillin-sensitive Staphylococcus aureus ATCC 29213 measured after overnight incubation by broth double-dilution method; summary of the method: as §2
Staphylococcus aureus [15] = assay: Antibacterial activity against methicillin-resistant Staphylococcus aureus USA300 measured after overnight incubation by broth double-dilution method; summary of the method: as §2
Staphylococcus aureus [16] = assay: Antibacterial activity against methicillin-resistant Staphylococcus aureus USA600 measured after overnight incubation by broth double-dilution method; summary of the method: as §2
Staphylococcus aureus [17] = assay: Antibacterial activity against methicillin-resistant Staphylococcus aureus C7 measured after overnight incubation by broth double-dilution method; summary of the method: as §2
Staphylococcus aureus [18] = assay: Bacteriostatic activity against methicillin-resistant Staphylococcus aureus S22 at MIC measured up to 3 to 6 hrs by time kill analysis
Staphylococcus aureus [19] = assay: Antibacterial activity against methicillin-resistant Staphylococcus aureus G6 measured after overnight incubation by broth double-dilution method; summary of the method: as §2
Enterococcus faecalis [20] = assay: Antibacterial activity against Enterococcus faecalis ATCC 29212 measured after overnight incubation by broth double-dilution method; summary of the method: as §1
Enterobacter cloacae = assay: Antibacterial activity against Enterobacter cloacae ATCC 13047 measured after overnight incubation by broth double-dilution method; details: subsp. cloacae ATCC 13047; summary of the method: as §2
Listeria monocytogenes = assay: Antibacterial activity against Listeria monocytogenes ATCC 19115 measured after overnight incubation by broth double-dilution method; summary of the method: as §1
[21] = system: Mycolicibacterium smegmatis; assay: Antibacterial activity against Mycobacterium smegmatis MC2-155 measured after overnight incubation by broth double-dilution method; details: str. MC2 155; summary of the method: as §2
Klebsiella pneumoniae = assay: Antibacterial activity against Klebsiella pneumoniae ATCC 27736 measured after overnight incubation by broth double-dilution method; summary of the method: as §2
[22] = system: Staphylococcus epidermidis; assay: Antibacterial activity against Staphylococcus epidermidis ATCC 35984 measured after overnight incubation by broth double-dilution method; details: RP62A; summary of the method: as §1
Staphylococcus aureus [23] = assay: Antibacterial activity against methicillin-resistant Staphylococcus aureus G1 measured after overnight incubation by broth double-dilution method; summary of the method: as §2
Staphylococcus aureus [24] = assay: Antibacterial activity against methicillin-resistant Staphylococcus aureus S22 measured after overnight incubation by broth double-dilution method; summary of the method: as §2
Staphylococcus aureus [25] = assay: Antibacterial activity against methicillin-resistant Staphylococcus aureus 2 measured after overnight incubation by broth double-dilution method; summary of the method: as §2
Staphylococcus aureus [26] = assay: Antibacterial activity against methicillin-resistant Staphylococcus aureus ATCC 33591 measured after overnight incubation by broth double-dilution method; summary of the method: as §2
Staphylococcus aureus [27] = assay: Antibacterial activity against methicillin-resistant Staphylococcus aureus NRS4 measured after overnight incubation by broth double-dilution method; summary of the method: as §2
Staphylococcus aureus [28] = assay: Antibacterial activity against methicillin-resistant Staphylococcus aureus C2 measured after overnight incubation by broth double-dilution method; summary of the method: as §2
Staphylococcus aureus [29] = assay: Antibacterial activity against methicillin-sensitive Staphylococcus aureus ATCC 6538 measured after overnight incubation by broth double-dilution method; summary of the method: as §2
Staphylococcus aureus [30] = assay: Antibacterial activity against methicillin-resistant Staphylococcus aureus USA200 measured after overnight incubation by broth double-dilution method; summary of the method: as §2
Staphylococcus aureus [31] = assay: Antibacterial activity against methicillin-resistant Staphylococcus aureus NRS51 measured after overnight incubation by broth double-dilution method; summary of the method: as §2
Staphylococcus aureus [32] = assay: Antibacterial activity against methicillin-resistant Staphylococcus aureus NRS77 measured after overnight incubation by broth double-dilution method; summary of the method: as §2
Staphylococcus aureus [33] = assay: Antibacterial activity against methicillin-resistant Staphylococcus aureus S22 using 1 10^6CFU/ml measured after overnight incubation by broth double-dilution method
Staphylococcus aureus [34] = assay: Antibacterial activity against methicillin-resistant Staphylococcus aureus S24 measured after overnight incubation by broth double-dilution method; summary of the method: as §2
Staphylococcus aureus [35] = assay: Antibacterial activity against methicillin-resistant Staphylococcus aureus C16 measured after overnight incubation by broth double-dilution method; summary of the method: as §2
Staphylococcus aureus [36] = assay: Antibacterial activity against methicillin-resistant Staphylococcus aureus S14 measured after overnight incubation by broth double-dilution method; summary of the method: as §2

NCC[C@H](O)C(=O)N[C@@H]1C[C@H](N)[C@@H](O[C@H]2O[C@H](CN)[C@@H](O)[C@H](O)[C@H]2O)[C@H](O)[C@H]1O[C@H]1O[C@H](CO)[C@@H](O)[C@H](N)[C@H]1O [AMIKACIN]
125 µg/mL: MIC (Enterococcus faecium) | MIC (Enterococcus faecalis [20])
1 µg/mL: MIC (Enterobacter cloacae) | MIC (Klebsiella pneumoniae)
2 µg/mL: MIC (Escherichia coli) | MIC (Staphylococcus aureus [11]) | MIC (Staphylococcus aureus [28]) | MIC (Staphylococcus aureus [29])
15.6 µg/mL: MIC (Staphylococcus aureus [4]) | MIC (Staphylococcus aureus [19]) | MIC [22] | MIC (Staphylococcus aureus [31])
7.8 µg/mL: MIC (Salmonella enterica) | MIC (Acinetobacter baumannii) | MIC (Staphylococcus aureus [17]) | MIC (Staphylococcus aureus [24]) | MIC (Staphylococcus aureus [36])
> 125 µg/mL: MIC (Enterococcus faecalis [1])
31.3 µg/mL: MIC [2] | MIC (Pseudomonas aeruginosa) | MIC (Staphylococcus aureus [3]) | MIC (Staphylococcus aureus [5]) | MIC (Staphylococcus aureus [6]) | MIC (Staphylococcus aureus [10]) | MIC (Staphylococcus aureus [23]) | MIC (Staphylococcus aureus [26]) | MIC (Staphylococcus aureus [27]) | MIC (Staphylococcus aureus [34]) | MIC (Staphylococcus aureus [35])
3.9 µg/mL: MIC (Staphylococcus aureus [9]) | MIC (Listeria monocytogenes) | MIC (Staphylococcus aureus [25])
≤ 0.25 µg/mL: MIC (Staphylococcus aureus [13]) | MIC [21]
0.5 µg/mL: MIC (Staphylococcus aureus [32])
62.5 µg/mL: MIC (Enterococcus) | MIC (Staphylococcus aureus [7]) | MIC (Staphylococcus aureus [12]) | MIC (Staphylococcus aureus [14]) | MIC (Staphylococcus aureus [15]) | MIC (Staphylococcus aureus [16]) | MIC (Staphylococcus aureus [30])
active: Activity (Staphylococcus aureus [8]) | Activity (Staphylococcus aureus [18]) | Activity (Staphylococcus aureus [33])

Reference: ChEMBL document CHEMBL3864121, “Development of ebsulfur analogues as potent antibacterials against methicillin-resistant Staphylococcus aureus” (Bioorg Med Chem, 2016)
